{
  "source": "paper PMC6703927",
  "about": "(ACS chemical neuroscience, 2019)",
  "key": {"[1]": {"system": "hDAT Y156F", "conditions": "cited from earlier work"}, "[2]": {"system": "DAT W84L", "conditions": "cited from earlier work"}, "[3]": {"system": "DAT-XC/A372C", "test": "SCAM MTSEA-biotin biotinylation, HEK-293 cells", "format": "cell-based, human"}, "[4]": {"biological_target": "T1, DAT (Rattus norvegicus, UniProt P23977)", "T1 sequence (P23977 whole entry)": "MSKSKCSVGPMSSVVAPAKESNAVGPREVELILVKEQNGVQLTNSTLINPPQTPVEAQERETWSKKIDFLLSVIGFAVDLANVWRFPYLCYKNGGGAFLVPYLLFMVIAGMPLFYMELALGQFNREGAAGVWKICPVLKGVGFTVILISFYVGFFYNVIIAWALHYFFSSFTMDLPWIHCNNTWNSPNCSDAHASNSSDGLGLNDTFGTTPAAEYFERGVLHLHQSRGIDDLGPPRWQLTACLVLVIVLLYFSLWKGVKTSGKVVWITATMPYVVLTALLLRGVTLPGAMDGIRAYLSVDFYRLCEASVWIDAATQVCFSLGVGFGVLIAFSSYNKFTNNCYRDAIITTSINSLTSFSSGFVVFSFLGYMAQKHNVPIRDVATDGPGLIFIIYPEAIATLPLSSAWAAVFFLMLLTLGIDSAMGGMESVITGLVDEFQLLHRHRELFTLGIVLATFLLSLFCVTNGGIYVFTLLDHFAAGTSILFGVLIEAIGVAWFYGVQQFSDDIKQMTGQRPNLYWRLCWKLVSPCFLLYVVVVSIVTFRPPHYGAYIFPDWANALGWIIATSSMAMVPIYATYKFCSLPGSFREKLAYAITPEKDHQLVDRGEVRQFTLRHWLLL", "test": "Synaptosomal dopamine uptake assay, striatal synaptosomes", "format": "biochemical"}, "[5]": {"system": "DAT Y335A", "conditions": "cited from earlier work"}, "[6]": {"biological_target": "T2, DAT-XC/W84C (Homo sapiens, UniProt Q01959, C306A/W84C)", "T2 sequence (Q01959 1-620 W84C/C306A)": "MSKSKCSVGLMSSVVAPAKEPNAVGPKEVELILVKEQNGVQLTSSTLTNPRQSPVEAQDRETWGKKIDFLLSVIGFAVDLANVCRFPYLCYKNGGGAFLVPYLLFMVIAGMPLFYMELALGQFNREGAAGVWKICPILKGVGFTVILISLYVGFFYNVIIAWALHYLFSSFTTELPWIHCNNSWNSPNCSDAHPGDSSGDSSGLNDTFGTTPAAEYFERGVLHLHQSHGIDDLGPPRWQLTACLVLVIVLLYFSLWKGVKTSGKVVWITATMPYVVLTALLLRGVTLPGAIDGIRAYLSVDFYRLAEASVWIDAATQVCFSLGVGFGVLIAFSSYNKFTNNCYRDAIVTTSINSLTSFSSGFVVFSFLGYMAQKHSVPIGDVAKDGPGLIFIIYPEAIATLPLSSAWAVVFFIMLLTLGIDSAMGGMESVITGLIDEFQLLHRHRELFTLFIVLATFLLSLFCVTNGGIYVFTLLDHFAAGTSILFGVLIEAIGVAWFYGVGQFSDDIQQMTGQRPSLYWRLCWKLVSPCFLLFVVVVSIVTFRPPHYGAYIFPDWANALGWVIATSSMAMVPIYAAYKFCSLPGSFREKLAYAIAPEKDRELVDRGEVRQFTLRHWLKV", "test": "SCAM MTSEA-biotin biotinylation, HEK-293 cells", "format": "cell-based"}, "[7]": {"system": "DAT-XC/A372C", "conditions": "DAT-XC/A372C treated with cocaine; cited from earlier work"}, "[8]": {"system": "DAT-XC/T316C", "test": "SCAM MTSEA-biotin biotinylation, HEK-293 cells", "format": "cell-based, human", "in_short": "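HEK-293 cells (Lipojet transfection) expressed HA-tagged DAT-XC/T316C. […] Streptavidin-purified biotinylated DAT was immunoblotted with anti-HA, normalized to total DAT in unpurified lysate, then to the untreated band. Eight independent experiments were run.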"}, "[9]": {"system": "DAT-XC/T316C", "conditions": "DAT-XC/T316C in the presence of cocaine; cited from earlier work"}, "[10]": {"system": "DAT mutant D385C", "test": "DA uptake dose-response inhibition assay, transiently expressed DAT mutant", "format": "cell-based, human", "conditions": "D385C vs DAT-XC", "in_short": "(§1)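 Mutants were made by site-directed mutagenesis. Single mutants used human WT DAT as background, and double cysteine mutants used C306A-DAT (DAT-XC). DA uptake dose-response gave IC50s from three or more independent experiments. Cysteine mutant IC50s were compared with DAT-XC, and D476 mutant IC50s with DAT-WT, by paired Student's t test.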"}, "[11]": {"biological_target": "hNET (Homo sapiens, UniProt P23975)", "sequence (P23975 whole entry)": "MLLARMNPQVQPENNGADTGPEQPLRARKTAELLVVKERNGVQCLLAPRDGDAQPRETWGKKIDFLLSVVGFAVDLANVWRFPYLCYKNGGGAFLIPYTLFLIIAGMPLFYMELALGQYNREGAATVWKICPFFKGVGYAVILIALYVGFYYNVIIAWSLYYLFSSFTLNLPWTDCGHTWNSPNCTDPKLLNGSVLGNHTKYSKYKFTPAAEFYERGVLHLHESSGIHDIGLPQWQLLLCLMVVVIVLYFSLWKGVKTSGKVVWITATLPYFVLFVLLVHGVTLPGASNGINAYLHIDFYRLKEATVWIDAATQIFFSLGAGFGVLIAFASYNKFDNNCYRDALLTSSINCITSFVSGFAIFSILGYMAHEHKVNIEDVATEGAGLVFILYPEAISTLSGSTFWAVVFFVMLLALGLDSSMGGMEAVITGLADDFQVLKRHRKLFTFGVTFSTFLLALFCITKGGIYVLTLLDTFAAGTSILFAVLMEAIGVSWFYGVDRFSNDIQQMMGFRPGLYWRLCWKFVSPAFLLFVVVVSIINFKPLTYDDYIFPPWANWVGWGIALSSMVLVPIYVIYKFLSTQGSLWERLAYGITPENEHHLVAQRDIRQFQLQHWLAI", "format": "cell-based", "conditions": "hDAT vs hNET", "in_short": "(§2)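 MDCK cells stably expressing hDAT, hNET or hSERT were kept in DMEM with 10% FBS, pen/strep and blasticidin (5 μg/mL) at 37 °C, 5% CO2. Radiolabeled neurotransmitter uptake ([3H]-DA, [3H]serotonin) was measured against test compound dose. Results were normalized to percent of the highest response, and IC50 was fitted by nonlinear regression from three independent experiments.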"}, "[12]": {"system": "DAT mutant D476N", "test": "DA uptake dose-response inhibition assay, transiently expressed DAT mutant", "format": "cell-based, human", "conditions": "D476N vs DAT-WT", "in_short": "as §1"}, "[13]": {"biological_target": "T1, DAT", "test": "Ex vivo slice fast scan cyclic voltammetry, Nucleus accumbens", "conditions": "50 μM KM822, NAc slices", "in_short": "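Rats were anesthetized with 2.5% isoflurane for 3 min and decapitated, and coronal NAc slices were cut into oxygenated ACSF (pH 7.4). After 30 min recovery at room temperature, slices were recorded at 32 °C by carbon-fiber microelectrode. Single pulses (400 μA, 4 ms, monophasic) were given every 3 min until baseline stabilized over three stimulations.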"}, "[14]": {"biological_target": "WT-DAT (Homo sapiens, UniProt Q01959)", "sequence (Q01959 whole entry)": "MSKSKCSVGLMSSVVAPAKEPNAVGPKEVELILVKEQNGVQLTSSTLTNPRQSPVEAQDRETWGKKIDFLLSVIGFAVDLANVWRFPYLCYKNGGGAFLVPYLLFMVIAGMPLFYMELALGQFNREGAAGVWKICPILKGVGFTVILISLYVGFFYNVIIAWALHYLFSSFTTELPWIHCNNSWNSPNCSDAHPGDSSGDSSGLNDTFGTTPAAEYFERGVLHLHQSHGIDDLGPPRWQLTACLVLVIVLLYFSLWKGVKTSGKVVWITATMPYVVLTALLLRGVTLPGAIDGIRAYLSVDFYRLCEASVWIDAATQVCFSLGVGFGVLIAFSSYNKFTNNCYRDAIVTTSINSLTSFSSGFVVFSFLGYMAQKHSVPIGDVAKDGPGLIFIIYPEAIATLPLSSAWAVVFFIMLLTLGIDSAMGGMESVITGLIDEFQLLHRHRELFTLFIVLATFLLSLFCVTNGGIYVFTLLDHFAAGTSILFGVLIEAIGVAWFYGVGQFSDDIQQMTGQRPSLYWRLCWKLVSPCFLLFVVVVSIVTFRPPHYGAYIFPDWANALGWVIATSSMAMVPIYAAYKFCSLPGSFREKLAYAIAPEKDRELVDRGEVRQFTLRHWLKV", "test": "DA uptake inhibition assay, transfected COS-7 cells", "format": "cell-based", "conditions": "read-out: IC50 DA uptake inhibition; WT-DAT transfected COS-7 cells"}, "[15]": {"biological_target": "Y156F-DAT (Homo sapiens, UniProt Q01959, Y156F)", "sequence (Q01959 whole entry Y156F)": "as the sequence (Q01959 whole entry) above, with Y156F counted along it", "test": "DA uptake inhibition assay, transfected COS-7 cells", "format": "cell-based", "in_short": "(§3)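 COS-7 cells (DMEM, 10% FBS, pen/strep, 37 °C, 5% CO2) were transiently transfected with WT or mutant human DAT using TransIT-LT1. Dopamine uptake was measured across a dose-response of test compound. Responses were normalized, and IC50 was obtained by nonlinear regression. Means and SEM come from three independent experiments, with the mutant compared against WT-DAT.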"}, "[16]": {"biological_target": "hSERT (Homo sapiens, UniProt P31645)", "sequence (P31645 whole entry)": "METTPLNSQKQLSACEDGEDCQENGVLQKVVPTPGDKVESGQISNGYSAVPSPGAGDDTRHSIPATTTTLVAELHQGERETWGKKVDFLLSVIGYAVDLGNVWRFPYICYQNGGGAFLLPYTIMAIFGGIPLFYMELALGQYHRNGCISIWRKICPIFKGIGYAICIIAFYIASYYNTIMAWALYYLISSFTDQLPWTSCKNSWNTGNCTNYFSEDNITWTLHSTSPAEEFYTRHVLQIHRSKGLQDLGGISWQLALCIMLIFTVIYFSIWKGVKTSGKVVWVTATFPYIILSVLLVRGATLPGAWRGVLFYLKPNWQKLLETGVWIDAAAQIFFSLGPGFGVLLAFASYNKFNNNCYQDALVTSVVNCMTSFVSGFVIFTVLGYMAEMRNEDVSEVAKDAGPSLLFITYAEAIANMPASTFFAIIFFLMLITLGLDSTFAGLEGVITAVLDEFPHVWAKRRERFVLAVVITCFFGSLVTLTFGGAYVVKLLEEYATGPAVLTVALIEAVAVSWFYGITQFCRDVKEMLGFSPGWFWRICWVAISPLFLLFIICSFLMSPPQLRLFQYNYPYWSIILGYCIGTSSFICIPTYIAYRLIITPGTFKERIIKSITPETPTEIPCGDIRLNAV", "format": "cell-based", "conditions": "hDAT vs SERT", "in_short": "as §2"}, "[17]": {"system": "DAT cysteine mutant R544C", "test": "SCAM MTSEA-biotin biotinylation, HEK-293 cells", "format": "cell-based, human", "conditions": "20 μM KM822 coincubation", "in_short": "(§4)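 SCAM used HEK-293 cells (Lipojet transfection) expressing N-terminally HA-tagged cysteine mutants on the C306A background. Cells were incubated with test compound (20 μM) before MTSEA-biotin labeling. Biotinylated DAT was pulled down on streptavidin beads and immunoblotted with anti-HA antibody. It was normalized to total DAT from unpurified lysates, then to the untreated band.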"}, "[18]": {"biological_target": "Y335A-DAT (Homo sapiens, UniProt Q01959, Y335A)", "sequence (Q01959 whole entry Y335A)": "as the sequence (Q01959 whole entry) above, with Y335A counted along it", "test": "DA uptake inhibition assay, transfected COS-7 cells", "format": "cell-based", "in_short": "as §3"}, "[19]": {"system": "DAT cysteine mutant T473C", "test": "SCAM MTSEA-biotin biotinylation, HEK-293 cells", "format": "cell-based, human", "conditions": "20 μM KM822 coincubation", "in_short": "as §4"}, "[20]": {"system": "wild type DAT", "test": "[3H]-DA uptake kinetic assay, transiently transfected COS-7 cells", "format": "cell-based, human", "conditions": "for Vmax of dopamine uptake: vehicle 71.5 ± 6.12", "in_short": "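WT human DAT was transiently expressed in COS-7 cells (TransIT-LT1). [3H]-dopamine saturation uptake was run with vehicle, 1 μM or 5 μM test compound. Vmax and Km were obtained from a Michaelis-Menten nonlinear regression fit. Figure data and kinetic constants are averaged over four independent experiments.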"}, "[21]": {"biological_target": "T2, DAT-XC/W84C", "test": "DA uptake dose-response inhibition assay, transiently expressed DAT mutant", "format": "cell-based", "conditions": "W84C vs DAT-XC", "in_short": "as §1"}, "[22]": {"system": "DAT cysteine mutant D385C", "test": "SCAM MTSEA-biotin biotinylation, HEK-293 cells", "format": "cell-based, human", "conditions": "20 μM KM822 coincubation", "in_short": "as §4"}},
  "data": [
    {"smiles": "NC(=O)C[S@+]([O-])C(c1ccccc1)c1ccccc1", "note": "[S-modafinil]", "values": [
      {"measurement": "potency change by Y156F mutation", "setting": "[1]", "value": "significantly reduced"}
    ]},
    {"smiles": "CN1[C@@H]2CC[C@H]1C[C@@H](OC(c1ccccc1)c1ccccc1)C2", "note": "[benztropine]", "values": [
      {"measurement": "change of apparent potency in W84 to leucine mutant", "setting": "[2]", "value": "decrease in apparent potency"}
    ]},
    {"smiles": "COC(=O)[C@H]1[C@@H](OC(=O)c2ccccc2)C[C@@H]2CC[C@H]1N2C", "note": "[cocaine]", "values": [
      {"measurement": "effect on MTSEA-biotin labeling", "setting": "[3]; 100 μM cocaine", "value": "no change in labeling"},
      {"measurement": "total DA uptake in striatal synaptosomes", "setting": "[4]; 100 μM cocaine", "value": "significantly blocked"},
      {"measurement": "change of apparent potency in W84 to leucine mutant", "setting": "[2]", "value": "increased apparent potency"},
      {"measurement": "potency change by Y335A mutation", "setting": "[5]", "value": "markedly impairs"},
      {"measurement": "effect on MTSEA-biotin labeling", "setting": "[6]; 100 μM cocaine coincubation", "value": "not affected"},
      {"measurement": "labeling with a maleimide-based biotin molecule", "setting": "[7]", "value": "no change in labeling"},
      {"measurement": "effect on MTSEA-biotin labeling", "setting": "[8]; 100 μM cocaine", "value": "increased labeling"},
      {"measurement": "labeling with a maleimide-based biotin molecule", "setting": "[9]", "value": "increased labeling"},
      {"measurement": "binding affinity change by Y156F mutation", "setting": "[1]", "value": "unaffected"}
    ]},
    {"smiles": "Fc1ccc(C(OCCN2CCN(CCCc3ccccc3)CC2)c2ccc(F)cc2)cc1", "note": "[GBR12909]", "values": [
      {"measurement": "total DA uptake in striatal synaptosomes", "setting": "[4]; 1 μM GBR12909", "value": "significantly blocked"},
      {"measurement": "change of apparent potency in W84 to leucine mutant", "setting": "[2]", "value": "decrease in apparent potency"}
    ]},
    {"smiles": "CCCCN1[C@@H]2CC[C@H]1CC(OC(c1ccc(F)cc1)c1ccc(F)cc1)C2", "note": "(some centres unmarked) [JHW-007]", "values": [
      {"measurement": "potency change by Y156F mutation", "setting": "[1]", "value": "significantly reduced"}
    ]},
    {"smiles": "CCc1ccc2[nH]c3nc(SCCNS(=O)(=O)c4ccc(NC(C)=O)cc4)nnc3c2c1", "note": "[KM822]", "values": [
      {"measurement": "effect on MTSEA-biotin labeling", "setting": "[3]; 20 μM KM822", "value": "no significant change"},
      {"measurement": "change of apparent potency in mutant", "setting": "[10]", "value": "lowered"},
      {"measurement": "potency for hDAT transport inhibition higher than for hNET", "setting": "[11]", "value": 30, "unit": "folds"},
      {"measurement": "change of apparent potency in mutant", "setting": "[12]", "value": "lowered"},
      {"measurement": "effect on stimulated DA release / cocaine-induced changes in DA release", "setting": "[13]", "value": "did not affect"},
      {"measurement": "effect on cocaine-induced inhibition of DA uptake (app Km)", "setting": "[13]; cumulative cocaine, significant at 30 μM cocaine", "value": "significantly reduced"},
      {"measurement": "effect on MTSEA-biotin biotinylation", "setting": "[6]; 20 μM KM822 coincubation", "value": "significantly decreased"},
      {"measurement": "IC50", "setting": "[14]", "value": "3.8 ± 0.88", "unit": "µM"},
      {"measurement": "potency in Y156F-DAT mutant as compared to WT-DAT", "setting": "[15]; COS-7 cells", "value": "unchanged"},
      {"measurement": "IC50", "setting": "[15]; read-out: IC50 DA uptake inhibition, Y156F-DAT transfected COS-7 cells", "value": "3.3 ± 0.45", "unit": "µM"},
      {"measurement": "effect on MTSEA-biotin labeling", "setting": "[8]; 20 μM KM822", "value": "increased"},
      {"measurement": "potency for hDAT transport inhibition higher than for SERT", "setting": "[16]", "value": 50, "unit": "folds"},
      {"measurement": "effect on MTSEA-biotin biotinylation", "setting": "[17]", "value": "no effect"},
      {"measurement": "potency reduction in Y335A mutant vs WT-DAT", "setting": "[18]; COS-7 cells", "value": 3, "unit": "fold"},
      {"measurement": "IC50", "setting": "[18]; read-out: IC50 DA uptake inhibition, Y335A-DAT transfected COS-7 cells", "value": "12.8 ± 1.4", "unit": "µM"},
      {"measurement": "effect on MTSEA-biotin biotinylation", "setting": "[19]", "value": "no effect"},
      {"measurement": "Vmax of dopamine uptake", "setting": "[20]; in the presence of 1 μM KM822", "value": "65.8 ± 8.71", "unit": "μmol/min/well"},
      {"measurement": "Vmax of dopamine uptake", "setting": "[20]; in the presence of 5 μM KM822", "value": "57.9 ± 4.15", "unit": "μmol/min/well"},
      {"measurement": "manner of dopamine uptake inhibition", "setting": "[20]; uptake kinetics", "value": "noncompetitive"},
      {"measurement": "change of potency in mutant", "setting": "[21]", "value": "increase in potency"},
      {"measurement": "effect on MTSEA-biotin biotinylation", "setting": "[22]", "value": "no effect"}
    ]}
  ]
}
